Results from ChEMBL document CHEMBL1121748, “Antimycotic imidazoles. 5. Synthesis and antimycotic properties of 1-[[2-aryl-4-(arylalkyl)-1,3-dioxolan-2-yl]methyl]-1H-imidazoles” (1981).

Tests used:
[1] = test system: Staphylococcus haemolyticus; experiment: Antibacterial against Staphylococcus hemolyticus; assay type: functional
Mucor = experiment: Antifungal activity against Mucor species; assay type: functional
Saprolegnia [2] = experiment: Antifungal activity against Saprolegnia species; assay type: functional
Cryptococcus neoformans = experiment: Antifungal activity against Cryptococcus neoformans; assay type: functional
[3] = test system: Trichophyton mentagrophytes; experiment: Compound was tested for antifungal activity against Trichophyton mentagrophytes
Streptococcus pyogenes = experiment: Antibacterial activity against Streptococcus pyogenes; assay type: functional
Microsporum canis = experiment: Antifungal activity against Microsporum canis; assay type: functional
[4] = test system: Erysipelothrix rhusiopathiae; experiment: Antibacterial activity against Erysipelothrix insidiosa; assay type: functional
Trichophyton rubrum = experiment: Antifungal activity against Trichophyton rubrum; assay type: functional
Phialophora verrucosa [5] = experiment: Antifungal activity against Phialophora verrucosa; assay type: functional
Aspergillus fumigatus = experiment: Antifungal activity against Aspergillus fumigatus; assay type: functional
Sporothrix schenckii = experiment: Antifungal activity against Sporothrix schenck ii; assay type: functional
[6] = Ratio of animals cured to that of animals infected, tested in vivo for antifungal activity against vaginal candidosis in rat; 1/2
Candida tropicalis = experiment: Antifungal activity against Candida tropicalis; assay type: functional
Candida albicans = experiment: Antifungal activity against Candida albicans; assay type: functional
Saprolegnia [7] = experiment: compound was tested for antifungal activity against Saprolegnia species; assay type: functional
[8] = Ratio of animals cured to that of animals infected, tested in vivo for antifungal activity against cutaneous candidosis in guinea pig; 0/2; assay type: functional
Trichophyton benhamiae = experiment: Antifungal activity against Trichophyton mentagrophytes; assay type: functional, trychophyton mentagrophytes
[9] = Ratio of animals cured to that of animals […], Tested in vivo for antifungal activity against vaginal candidosis in rat; 2/4; assay type: functional
[10] = Ratio of animals cured to that of animals infected, tested in vivo for antifungal activity against cutaneous candidosis in guinea pig; 3/4; assay type: functional
[11] = Ratio of animals cured to that of animals infected, tested in vivo for antifungal activity against vaginal candidosis in rat; 0/2
[12] = Ratio of animals cured to that of animals infected, tested in vivo for antifungal activity against vaginal candidosis in rat; 0/2; assay type: functional
In short: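 Rat experimental vaginal candidosis. Compounds were given orally as a suspension in polyethylene glycol 200 at 10 mg/kg/day for 14 consecutive days.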

[13] = Ratio of animals cured to that of animals infected, tested in vivo for antifungal activity against cutaneous candidosis in guinea pig; 1/2; assay type: functional
Phialophora verrucosa [14] = experiment: compound was tested for antifungal activity against Phialophora verrucosa; assay type: functional
[15] = Ratio of animals cured to that of animals […], Tested in vivo for antifungal activity against vaginal candidosis in rat; 0/2; assay type: functional
[16] = Ratio of animals cured to that of animals infected, tested in vivo for antifungal activity against cutaneous candidosis in guinea pig; 4/13; assay type: functional
[17] = Ratio of animals cured to that of animals […], Tested in vivo for antifungal activity against vaginal candidosis in rat; 0/6; assay type: functional

Row | SMILES | Inhibition [1] [µg/mL] | Inhibition (Mucor) [µg/mL] | Inhibition (Saprolegnia [2]) [µg/mL] | Inhibition (Cryptococcus neoformans) [µg/mL] | Inhibition (Streptococcus pyogenes) [µg/mL] | Inhibition (Microsporum canis) [µg/mL] | Inhibition [4] [µg/mL] | Inhibition (Trichophyton rubrum) [µg/mL] | Inhibition (Phialophora verrucosa [5]) [µg/mL] | Inhibition (Aspergillus fumigatus) [µg/mL] | Inhibition (Sporothrix schenckii) [µg/mL] | Inhibition (Candida tropicalis) [µg/mL] | Inhibition (Candida albicans) [µg/mL] | Inhibition (Trichophyton benhamiae) [µg/mL] | further results
1 | Cc1ccc(C2COC(Cn3ccnc3)(c3ccc(Br)cc3)O2)cc1 (centres undefined) | 10 | 10 | 100 | 10 | 10 | <1 | 1 | <1 | 100 | <1 | 100 | >100 | 10 |  | Inhibition [3]: 10 µg/mL; Ratio [6]: 1
2 | Clc1ccc(C2COC(Cn3ccnc3)(c3ccccc3)O2)c(Cl)c1 (centres undefined) | 10 | 100 |  | 10 | 1 | 10 | 10 | <1 | 100 | 10 | 10 | >100 | >100 | <1 | Inhibition (Saprolegnia [7]): 100 µg/mL; Ratio [8]: 0
3 | COc1ccc(CCC2COC(Cn3ccnc3)(c3ccc(Cl)cc3Cl)O2)cc1 (centres undefined) | 100 | 100 | 100 | 1 | <1 | 1 | <1 | <1 | 100 | <1 | 10 | 10 | 100 | <1 | Ratio [9]: 0.5; Ratio [8]: 0
4 | Clc1ccc(C2(Cn3ccnc3)OCC(c3ccc(Br)cc3)O2)c(Cl)c1 (centres undefined) | 10 | 10 | 100 | <1 | 1 | <1 | 1 | <1 | 100 | <1 | 10 | 10 | 100 | <1 | Ratio [10]: 0.75; Ratio [11]: 0
5 | Clc1ccc(C2COC(Cn3ccnc3)(c3ccccc3)O2)cc1 (centres undefined) | 100 | 100 | 100 | 10 | 1 | <1 | 1 | <1 | 100 | 10 | 10 | 100 | >100 | <1 | Ratio [12]: 0; Ratio [13]: 1
6 | Clc1ccc(C2(Cn3ccnc3)OCC(CCc3ccccc3)O2)c(Cl)c1 (centres undefined) | 10 | 10 | 100 | <1 | <1 | <1 | <1 | <1 |  | <1 | <1 | 10 | 100 | <1 | Inhibition (Phialophora verrucosa [14]): 100 µg/mL; Ratio [15]: 0
7 | Clc1ccc(COC(Cn2ccnc2)c2ccc(Cl)cc2Cl)c(Cl)c1 (centres undefined) [MICONAZOLE] | 10 | >100 | 10 | 1 | <1 | 1 | <1 | <1 | 100 | 10 | 1 | 100 | 10 | <1 | Ratio [16]: 0.31; Ratio [17]: 0
